Results taken from ChEMBL document CHEMBL4376807, “Hydroxamic Acid Derivatives of β-Carboline/Hydroxycinnamic Acid Hybrids Inducing Apoptosis and Autophagy through the PI3K/Akt/mTOR Pathways” (J Nat Prod, 2019).
Calls of active or inactive are those of the source. No cut-off for these calls is given here.

Experiments:
L02 = test: Cytotoxicity against human LO2 cells after 72 hrs by MTT assay; format: functional, cell-based; settings: L02, 72 h
Summary of the method: (§1)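 Cells grown in DMEM with 10% heat-inactivated FBS, penicillin/streptomycin, 37 °C, 5% CO2. Seeded at 10^4 cells/mL overnight, then exposed to a range of compound concentrations for 72 h; 0.1% DMSO negative control. MTT (5 mg/mL stock) added, absorbance read at 570 nm; percent inhibition from three independent experiments, mean ± SD.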

Bel-7402 [1] = test: Antiproliferative activity against human Bel7402 cells at 0.2 to 5 uM after 72 hrs by MTT assay; format: functional, cell-based; summary of the method: as §1
[2] = biological target: Histone deacetylase (Homo sapiens) (UniProt Q13547+O15379+Q9UBN7+Q92769+Q9UQL6+Q8WUI4+Q9BY41+Q96DB2+P56524+Q9UKV0+Q969S8); test: Inhibition of HDAC in human Bel7402 cells assessed as increase in acetylated histone h3 expression incubated for 72 hrs by Western blot analysis; format: cell-based
Summary of the method: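 Bel7402 cells exposed to vehicle or compound (1.0 and 3.0 μM) for 72 h, with SAHA 5.0 μM as reference. Lysates (0.05 mg/lane) run on 12% SDS-PAGE and transferred to nitrocellulose. Probed with anti-acetyl-H3 and anti-acetyl-α-tubulin, HRP secondary, chemiluminescence. Quantified from three separate assays, mean ± SD.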

Bel-7402 [3] = test: Induction of apoptosis in human Bel7402 cells assessed as increase in cleaved caspase-3 level at 1 uM after 72 hrs by Western blot analysis; format: functional, cell-based
Summary of the method: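 Subconfluent Bel7402 cells (1.5 × 10^5/mL) exposed to vehicle or compound for 72 h, then lysed. Lysates (0.05 mg/lane) run on 12% SDS-PAGE, transferred to nitrocellulose, blocked in 5% nonfat milk. Probed for Bax, Bcl-2, cleaved caspase-3 and cleaved PARP, with HRP secondary and chemiluminescence. Levels normalized to β-actin; three separate assays, mean ± SD.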

Bel-7402 [4] = test: Induction of autophagy in human Bel7402 cells assessed as accumulation of autophagic vacuoles at 1 uM after 24 hrs by acridine orange staining based fluorescence microscopic method; format: functional, cell-based
Summary of the method: (§2)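 Bel7402 cells (10 000) cultured overnight, then exposed to compound at 1.0 or 5.0 μM, or vehicle. Stained with 1 mg/mL acridine orange for 15−20 min, then dye removed. Red versus green fluorescence viewed by fluorescence microscopy at 400×. Representative images from three independent experiments.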

Bel-7402 [5] = test: Induction of autophagy in human Bel7402 cells assessed as accumulation of autophagic vacuoles at 5 uM after 24 hrs by acridine orange staining based fluorescence microscopic method; format: functional, cell-based; summary of the method: as §2
Bel-7402 [6] = test: Induction of autophagy in human Bel7402 cells assessed as upregulation of LC3-2 level at 1 uM after 24 to 72 hrs by Western blot analysis; format: functional, cell-based
Summary of the method: (§3)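 Bel7402 cells (1.5 × 10^5/mL) exposed to compound at indicated doses, or vehicle, for 24 or 72 h. Lysates (0.05 mg/lane) separated on 12% SDS-PAGE, blotted to nitrocellulose, blocked in 5% milk. Probed with anti-LC3, anti-p62 and anti-beclin-1, HRP secondary, chemiluminescent detection. Levels quantified relative to β-actin; three separate assays, mean ± SD.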

Bel-7402 [7] = test: Induction of autophagy in human Bel7402 cells assessed as upregulation of Beclin1 level at 1 to 5 uM after 24 to 72 hrs by Western blot analysis; format: functional, cell-based; summary of the method: as §3
Bel-7402 [8] = test: Induction of autophagy in human Bel7402 cells assessed as downregulation of p62 level at 1 to 5 uM after 24 to 72 hrs by Western blot analysis; format: functional, cell-based; summary of the method: as §3
Bel-7402 [9] = test: Effect on AKT expression in human Bel7402 cells at 1 to 2.5 uM after 24 to 72 hrs by Western blot analysis; format: ADME, cell-based; settings: bel-7402, 2.5 µM
Summary of the method: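 Bel7402 cells (1.5 × 10^5/mL) exposed to compound at 1.0 and 2.5 μM for 24 or 72 h. Lysates (0.05 mg/lane) separated on 12% SDS-PAGE and blotted to nitrocellulose. Probed for total Akt, phospho-Akt (Ser473), total mTOR and phospho-mTOR, HRP secondary, chemiluminescent detection. Quantified from three separate assays, mean ± SD.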

Q: What does the source list for `COc1ccc(-c2nc(NCCCOc3ccc(/C=C/C(=O)NO)cc3OC)cc3c2[nH]c2ccccc23)cc1`?
A: IC50 (L02): > 25 µM; Activity (Bel-7402 [1]): Active; inhibition [2]: Dose-dependent effect; Activity (Bel-7402 [3]): Active; Activity (Bel-7402 [4]): Active; Activity (Bel-7402 [5]): Active; Activity (Bel-7402 [6]): Active; Activity (Bel-7402 [7]): Active; Activity (Bel-7402 [8]): Active; Activity (Bel-7402 [9]): Non-Toxic
